Assay results taken from the M2OR odorant receptor database.

Tests used:
Conditions in all cases: stereoisomer not certain
[1] = target: T1, OR51D1 (Homo sapiens) (UniProt Q8NGF3)
T1 sequence (whole entry): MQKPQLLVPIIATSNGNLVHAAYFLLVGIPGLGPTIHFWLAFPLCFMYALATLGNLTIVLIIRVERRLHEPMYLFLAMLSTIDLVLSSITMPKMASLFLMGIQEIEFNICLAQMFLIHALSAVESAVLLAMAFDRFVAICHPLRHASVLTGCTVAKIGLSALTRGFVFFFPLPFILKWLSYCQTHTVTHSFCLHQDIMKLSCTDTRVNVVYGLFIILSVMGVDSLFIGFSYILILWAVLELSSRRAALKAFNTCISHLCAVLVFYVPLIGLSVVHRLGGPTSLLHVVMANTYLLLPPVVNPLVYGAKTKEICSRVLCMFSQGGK
Method in brief: (§1)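 Assay methods differ from source to source, frequently being transient luciferase assays in mammalian cell lines. For each receptor–molecule pair, the label responsive (active) applies when the original authors judged the measured signal statistically different from baseline, and non-responsive (inactive) applies otherwise.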

[2] = target: T2, OR51E1 (Homo sapiens) (UniProt Q8TCB6)
T2 sequence (whole entry): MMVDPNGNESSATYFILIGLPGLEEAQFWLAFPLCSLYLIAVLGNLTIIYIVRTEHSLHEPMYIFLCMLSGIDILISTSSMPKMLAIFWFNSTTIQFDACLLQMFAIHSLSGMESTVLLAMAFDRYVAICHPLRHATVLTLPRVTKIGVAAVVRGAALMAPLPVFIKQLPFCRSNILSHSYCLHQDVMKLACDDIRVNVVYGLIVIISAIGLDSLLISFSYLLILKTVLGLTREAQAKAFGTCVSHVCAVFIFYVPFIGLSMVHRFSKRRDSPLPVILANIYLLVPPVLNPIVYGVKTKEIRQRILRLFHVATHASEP
Method in brief: as §1

[3] = target: T3, OR51E2 (Homo sapiens) (UniProt Q9H255)
T3 sequence (whole entry): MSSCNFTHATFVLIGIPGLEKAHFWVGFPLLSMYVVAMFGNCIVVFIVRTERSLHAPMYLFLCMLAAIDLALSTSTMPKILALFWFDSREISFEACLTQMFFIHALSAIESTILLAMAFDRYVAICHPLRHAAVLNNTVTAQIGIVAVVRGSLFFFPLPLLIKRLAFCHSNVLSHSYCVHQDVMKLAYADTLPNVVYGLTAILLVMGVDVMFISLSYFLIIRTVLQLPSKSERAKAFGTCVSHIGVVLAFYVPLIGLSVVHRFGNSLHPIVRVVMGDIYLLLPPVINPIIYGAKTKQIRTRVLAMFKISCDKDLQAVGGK
Method in brief: as §1

[4] = target: T4, OR51F2 (Homo sapiens) (UniProt Q8NH61)
T4 sequence (whole entry): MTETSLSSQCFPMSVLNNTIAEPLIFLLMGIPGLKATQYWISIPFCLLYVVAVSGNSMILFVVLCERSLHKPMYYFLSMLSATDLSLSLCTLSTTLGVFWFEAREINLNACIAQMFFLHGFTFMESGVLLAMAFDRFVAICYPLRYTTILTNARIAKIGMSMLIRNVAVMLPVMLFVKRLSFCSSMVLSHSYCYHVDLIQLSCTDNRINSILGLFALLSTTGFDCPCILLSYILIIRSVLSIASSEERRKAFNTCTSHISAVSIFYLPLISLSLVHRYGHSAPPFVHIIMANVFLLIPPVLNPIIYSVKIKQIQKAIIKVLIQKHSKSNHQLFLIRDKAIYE
Method in brief: as §1

[5] = target: T5, OR51G1 (Homo sapiens) (UniProt Q8NGK1)
T5 sequence (whole entry): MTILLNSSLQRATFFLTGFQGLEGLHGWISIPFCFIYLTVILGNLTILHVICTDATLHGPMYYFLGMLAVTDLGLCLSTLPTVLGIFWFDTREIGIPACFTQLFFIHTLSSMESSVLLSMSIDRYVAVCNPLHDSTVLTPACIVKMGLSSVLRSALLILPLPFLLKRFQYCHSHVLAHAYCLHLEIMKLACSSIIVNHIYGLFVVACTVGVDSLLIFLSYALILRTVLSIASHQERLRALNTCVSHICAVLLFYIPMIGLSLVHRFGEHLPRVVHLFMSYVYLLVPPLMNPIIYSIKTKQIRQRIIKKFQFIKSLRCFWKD
Method in brief: as §1

[6] = target: T6, OR51G2 (Homo sapiens) (UniProt Q8NGK0)
T6 sequence (whole entry): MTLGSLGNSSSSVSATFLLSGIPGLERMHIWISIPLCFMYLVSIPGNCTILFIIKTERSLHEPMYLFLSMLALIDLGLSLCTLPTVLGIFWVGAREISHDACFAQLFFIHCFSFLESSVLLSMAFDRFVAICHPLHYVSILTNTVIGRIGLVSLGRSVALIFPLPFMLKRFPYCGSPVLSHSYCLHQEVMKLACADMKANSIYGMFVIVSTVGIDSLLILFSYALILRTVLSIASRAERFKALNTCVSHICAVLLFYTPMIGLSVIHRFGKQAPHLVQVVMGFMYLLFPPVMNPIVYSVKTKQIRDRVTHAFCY
Method in brief: as §1

[7] = target: T7, OR51I1 (Homo sapiens) (UniProt Q9H343)
T7 sequence (whole entry): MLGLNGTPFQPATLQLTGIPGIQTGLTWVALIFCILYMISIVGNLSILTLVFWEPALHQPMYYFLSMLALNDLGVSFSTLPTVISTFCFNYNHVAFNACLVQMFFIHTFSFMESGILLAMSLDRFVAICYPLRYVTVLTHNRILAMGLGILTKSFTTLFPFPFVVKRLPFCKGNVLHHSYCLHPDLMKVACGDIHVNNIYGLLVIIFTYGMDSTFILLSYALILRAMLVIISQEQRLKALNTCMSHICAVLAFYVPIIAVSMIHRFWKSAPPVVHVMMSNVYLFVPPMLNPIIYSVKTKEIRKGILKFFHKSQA
Method in brief: as §1

[8] = target: T8, OR51I2 (Homo sapiens) (UniProt Q9H344)
T8 sequence (whole entry): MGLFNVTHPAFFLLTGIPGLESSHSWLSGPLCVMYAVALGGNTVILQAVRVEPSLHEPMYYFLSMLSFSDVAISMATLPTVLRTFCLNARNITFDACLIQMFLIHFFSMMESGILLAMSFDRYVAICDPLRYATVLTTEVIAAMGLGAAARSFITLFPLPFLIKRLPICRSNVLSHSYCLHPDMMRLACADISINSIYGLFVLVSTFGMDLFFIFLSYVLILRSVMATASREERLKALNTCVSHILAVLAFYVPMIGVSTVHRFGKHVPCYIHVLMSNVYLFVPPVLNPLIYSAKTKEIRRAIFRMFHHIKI
Method in brief: as §1

[9] = target: T9, OR51J1 (Homo sapiens) (UniProt Q9H342)
T9 sequence (whole entry): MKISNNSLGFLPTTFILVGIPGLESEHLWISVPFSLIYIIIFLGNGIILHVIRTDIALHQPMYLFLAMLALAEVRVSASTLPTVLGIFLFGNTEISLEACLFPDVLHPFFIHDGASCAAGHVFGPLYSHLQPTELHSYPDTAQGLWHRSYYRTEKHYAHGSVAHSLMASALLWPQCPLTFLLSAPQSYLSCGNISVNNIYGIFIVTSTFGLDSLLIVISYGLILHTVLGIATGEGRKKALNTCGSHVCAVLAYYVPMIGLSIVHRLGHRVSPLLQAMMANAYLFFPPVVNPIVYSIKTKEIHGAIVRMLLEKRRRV
Method in brief: as §1

[10] = target: T10, OR51L1 (Homo sapiens) (UniProt Q8NGJ5)
T10 sequence (whole entry): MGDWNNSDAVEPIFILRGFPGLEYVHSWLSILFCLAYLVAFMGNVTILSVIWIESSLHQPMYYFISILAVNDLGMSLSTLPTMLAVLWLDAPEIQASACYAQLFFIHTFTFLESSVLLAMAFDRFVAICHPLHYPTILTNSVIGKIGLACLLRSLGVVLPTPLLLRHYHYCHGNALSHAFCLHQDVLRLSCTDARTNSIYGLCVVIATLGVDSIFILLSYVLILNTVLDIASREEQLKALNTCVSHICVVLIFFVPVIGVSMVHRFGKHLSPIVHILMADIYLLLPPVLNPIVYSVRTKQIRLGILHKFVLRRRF
Method in brief: as §1

[11] = target: T11, OR51M1 (Homo sapiens) (UniProt Q9H341)
T11 sequence (whole entry): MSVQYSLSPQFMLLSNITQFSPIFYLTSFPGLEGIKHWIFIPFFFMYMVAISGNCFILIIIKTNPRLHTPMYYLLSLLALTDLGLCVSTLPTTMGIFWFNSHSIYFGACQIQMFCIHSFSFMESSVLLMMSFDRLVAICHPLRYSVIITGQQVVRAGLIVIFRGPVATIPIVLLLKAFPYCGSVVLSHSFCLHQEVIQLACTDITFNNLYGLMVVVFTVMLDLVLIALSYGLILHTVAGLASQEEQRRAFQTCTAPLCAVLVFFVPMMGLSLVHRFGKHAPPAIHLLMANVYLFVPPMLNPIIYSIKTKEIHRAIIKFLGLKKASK
Method in brief: as §1

[12] = target: T12, OR51Q1 (Homo sapiens) (UniProt Q8NH59)
T12 sequence (whole entry): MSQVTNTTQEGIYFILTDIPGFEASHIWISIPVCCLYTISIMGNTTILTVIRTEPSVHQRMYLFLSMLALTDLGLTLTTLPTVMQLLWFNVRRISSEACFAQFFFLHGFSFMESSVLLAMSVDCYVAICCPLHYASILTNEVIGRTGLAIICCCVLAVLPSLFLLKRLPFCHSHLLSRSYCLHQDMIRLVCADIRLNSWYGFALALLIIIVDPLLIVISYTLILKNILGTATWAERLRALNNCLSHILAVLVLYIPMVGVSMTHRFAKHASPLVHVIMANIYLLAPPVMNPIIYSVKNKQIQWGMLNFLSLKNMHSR
Method in brief: as §1

[13] = target: T13, OR51S1 (Homo sapiens) (UniProt Q8NGJ8)
T13 sequence (whole entry): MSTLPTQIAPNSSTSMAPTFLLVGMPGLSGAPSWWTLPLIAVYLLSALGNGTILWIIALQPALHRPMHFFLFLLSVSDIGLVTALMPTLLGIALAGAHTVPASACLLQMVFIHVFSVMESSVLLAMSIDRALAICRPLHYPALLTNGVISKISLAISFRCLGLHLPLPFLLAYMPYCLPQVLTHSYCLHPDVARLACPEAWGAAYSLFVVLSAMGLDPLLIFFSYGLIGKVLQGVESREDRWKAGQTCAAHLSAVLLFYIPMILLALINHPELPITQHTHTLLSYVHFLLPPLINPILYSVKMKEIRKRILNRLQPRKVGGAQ
Method in brief: as §1

[14] = target: T14, OR51V1 (Homo sapiens) (UniProt Q9H2C8)
T14 sequence (whole entry): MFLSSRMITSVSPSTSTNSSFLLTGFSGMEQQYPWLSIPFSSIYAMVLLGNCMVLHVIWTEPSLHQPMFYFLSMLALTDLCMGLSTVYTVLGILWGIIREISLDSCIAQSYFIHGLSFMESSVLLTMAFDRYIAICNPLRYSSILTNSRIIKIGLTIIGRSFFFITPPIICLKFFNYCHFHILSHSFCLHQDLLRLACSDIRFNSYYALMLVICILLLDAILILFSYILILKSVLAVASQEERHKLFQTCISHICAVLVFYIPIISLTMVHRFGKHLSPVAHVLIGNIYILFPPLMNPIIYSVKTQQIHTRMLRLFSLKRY
Method in brief: as §1

[15] = target: T15, OR52A1 (Homo sapiens) (UniProt Q9UKL2)
T15 sequence (whole entry): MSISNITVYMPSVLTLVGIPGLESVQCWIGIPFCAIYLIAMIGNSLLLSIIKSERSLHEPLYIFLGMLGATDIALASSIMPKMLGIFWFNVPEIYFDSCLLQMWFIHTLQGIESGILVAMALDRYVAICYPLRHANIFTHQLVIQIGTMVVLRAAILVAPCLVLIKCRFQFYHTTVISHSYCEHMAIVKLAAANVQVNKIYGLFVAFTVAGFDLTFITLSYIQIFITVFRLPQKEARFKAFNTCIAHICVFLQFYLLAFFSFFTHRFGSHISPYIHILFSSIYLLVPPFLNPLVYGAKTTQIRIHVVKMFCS
Method in brief: as §1

[16] = target: T16, OR51E1 (Homo sapiens) (UniProt Q8TCB6); remark: listed apart in the source
T16 sequence (whole entry): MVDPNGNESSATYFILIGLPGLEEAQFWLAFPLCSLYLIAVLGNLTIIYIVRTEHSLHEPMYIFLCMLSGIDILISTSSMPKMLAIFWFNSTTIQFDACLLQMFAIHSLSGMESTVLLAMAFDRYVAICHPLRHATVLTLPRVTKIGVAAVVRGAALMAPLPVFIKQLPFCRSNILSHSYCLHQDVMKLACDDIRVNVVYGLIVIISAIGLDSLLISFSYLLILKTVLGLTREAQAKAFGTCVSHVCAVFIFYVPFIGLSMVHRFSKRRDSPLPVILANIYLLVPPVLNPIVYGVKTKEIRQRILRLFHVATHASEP
Method in brief: as §1

Measured: odorant receptor agonist call

CC1=C(O)C(=O)C(C)O1 (stereo not drawn)
not listed: [16]
inactive: all other assays above

CCCCCCOC(C)=O
inactive: [16] | [3] | [10]
